Source: ChEMBL document CHEMBL4665656, “Toxicity, bioactivity, release of HS in vivo and pharmaco-kinetics of HS-donors with thiophosphamide structure” (Eur J Med Chem, 2019)

Experiments:
[1] = Induction of H2S generation assessed as half life at 150 uM incubated at 37 degC and pH 7.4 by fluorescence spectrophotometry; type: functional
In short: (§1)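 Donor at 150 µM final, mixed with 200 µM sulfonyl-azide fluorescent probe in buffer/acetonitrile (1:9) at set pH. Cuvette held in a water bath at 22 °C or 37 °C, with fluorescence read three times at intervals. H2S was quantified from a Na2S standard curve (0–200 µM, probe 200 µM).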

[2] = Induction of H2S generation assessed as half life at 150 uM incubated at 22 degC and pH 7.4 by fluorescence spectrophotometry; type: functional; in short: as §1
HepG2 = test: Cytotoxicity in human HePG2 cells assessed as growth inhibition incubated for 24 hrs by MTT assay; type: functional, cell-based; conditions: HepG2, 24 h
In short: (§2)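 Cells were grown in RPMI 1640 with 10% FBS at 37 °C and 10% CO2, seeded at 6×10^3 cells/well. Exposure was 24 h, with viability by MTT, in triplicate cultures. IC50 was reported as mean ± SD.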

WI-38 = test: Cytotoxicity in human W138 cells assessed as growth inhibition incubated for 24 hrs by MTT assay; type: cell-based; conditions: WI-38, 24 h; in short: as §2
[3] = Induction of H2S generation assessed as half life at 150 uM incubated at 22 degC and pH 5 by fluorescence spectrophotometry; type: functional; in short: as §1
[4] = Induction of H2S generation assessed as half life at 150 uM incubated at 37 degC and pH 5 by fluorescence spectrophotometry; type: functional; in short: as §1
[5] = Induction of H2S generation assessed as half life at 150 uM incubated at 37 degC and pH 8 by fluorescence spectrophotometry; type: functional; in short: as §1
[6] = Induction of H2S generation assessed as half life at 150 uM incubated at 37 degC and pH 1.2 by fluorescence spectrophotometry; type: functional; in short: as §1
HT-29 = test: Cytotoxicity in human HT-29 cells assessed as growth inhibition incubated for 24 hrs by MTT assay; type: functional, cell-based; conditions: HT-29, 24 h; in short: as §2
[7] = Induction of H2S generation assessed as Cmax at 150 uM incubated at 22 degC and pH 1.2 by fluorescence spectrophotometry; type: functional; in short: as §1
[8] = Induction of H2S generation assessed as half life at 150 uM incubated at 22 degC and pH 8 by fluorescence spectrophotometry; type: functional; in short: as §1
[9] = Induction of H2S generation assessed as Cmax at 150 uM incubated at 37 degC and pH 1.2 by fluorescence spectrophotometry; type: functional; in short: as §1
MCF7 = test: Cytotoxicity in human MCF-7 cells assessed as growth inhibition incubated for 24 hrs by MTT assay; type: functional, cell-based; conditions: MCF7, 24 h; in short: as §2
[10] = Induction of H2S generation assessed as Cmax at 150 uM incubated at 22 degC and pH 5 by fluorescence spectrophotometry; type: functional; in short: as §1
HeLa = test: Cytotoxicity in human HeLa cells assessed as growth inhibition incubated for 24 hrs by MTT assay; type: functional, cell-based; in short: as §2
[11] = Induction of H2S generation assessed as Cmax at 150 uM incubated at 37 degC and pH 5 by fluorescence spectrophotometry; type: functional; in short: as §1
[12] = Induction of H2S generation assessed as half life at 150 uM incubated at 22 degC and pH 1.2 by fluorescence spectrophotometry; type: functional; in short: as §1
[13] = Induction of H2S generation assessed as Cmax at 150 uM incubated at 22 degC and pH 7.4 by fluorescence spectrophotometry; type: functional; in short: as §1
A549 = test: Cytotoxicity in human A549 cells assessed as growth inhibition incubated for 24 hrs by MTT assay; type: functional, cell-based; conditions: A549, 24 h; in short: as §2
[14] = Induction of H2S generation assessed as Cmax at 150 uM incubated at 22 degC and pH 8 by fluorescence spectrophotometry; type: functional; in short: as §1
[15] = Induction of H2S generation assessed as Cmax Induction of H2S generation assessed as Cmax at 150 uM incubated at 37 degC and pH 8 by fluorescence spectrophotometry; type: functional; in short: as §1
[16] = Induction of H2S generation assessed as Cmax Induction of H2S generation assessed as Cmax at 150 uM incubated at 37 degC and pH 7.4 by fluorescence spectrophotometry; type: functional; in short: as §1

Row | SMILES | T1/2 [1] | T1/2 [2] | IC50 (HepG2) | IC50 (WI-38) | T1/2 [3] | T1/2 [4] | T1/2 [5] | T1/2 [6] | IC50 (HT-29) | Cmax [7] | T1/2 [8] | Cmax [9] | IC50 (MCF7) | Cmax [10] | IC50 (HeLa) | Cmax [11] | T1/2 [12] | Cmax [13] | IC50 (A549) | Cmax [14] | other results
1 | CC[C@H](C)[C@H](NP(O)(=S)c1ccccc1)C(=O)O (stereo partly drawn) | 2.91 min | 3.65 min | 604 µM | 658 µM | 2.87 min | 2.72 min | 4.17 min | 1.53 min | 782 µM | 119 µM | 4.04 min | 123 µM | 601 µM | 117 µM | 972 µM | 123 µM | 2.04 min | 117 µM | 236 µM | 117 µM | Cmax [15]: 122 µM; Cmax [16]: 123 µM
2 | CSCC[C@H](NP(O)(=S)c1ccccc1)C(=O)O (stereo partly drawn) | 2.83 min | 3.32 min | 286 µM | 546 µM | 3.64 min | 2.44 min | 3.55 min | 2.2 min | 826 µM | 114 µM | 4.26 min | 120 µM | 671 µM | 113 µM | 919 µM | 120 µM | 2.68 min | 112 µM | 309 µM | 113 µM | Cmax [15]: 118 µM; Cmax [16]: 120 µM
3 | S=P1(c2ccccc2)NCCCN1 | 27.1 min | 27.5 min | 801 µM | 381 µM | 29.8 min | 29.6 min | 28.4 min | 27.8 min | 600 µM | 27 µM | 29 min | 35.7 µM | 850 µM | 27.2 µM | 793 µM | 35.5 µM | 29.2 min | 27.2 µM | 876 µM | 27.1 µM | Cmax [15]: 35.7 µM
4 | O=C(O)[C@H](Cc1ccccc1)NP(O)(=S)c1ccccc1 (stereo partly drawn) | 2.61 min | 3.54 min | 671 µM | 690 µM | 2.71 min | 2.33 min | 4.7 min | 1.53 min | 542 µM | 122 µM | 4.58 min | 129 µM | 663 µM | 121 µM | 712 µM | 129 µM | 2.37 min | 122 µM | 237 µM | 120 µM | Cmax [15]: 127 µM; Cmax [16]: 128 µM
5 | S=P1(c2ccccc2)OCCCO1 | 33 min | 34.6 min | 612 µM | 653 µM | 35.8 min | 34.7 min | 35.8 min | 34.2 min | 991 µM | 24.8 µM | 33 min | 38.4 µM | 853 µM | 25.7 µM | 1280 µM | 37.4 µM | 33.5 min | 24.4 µM | 569 µM | 25.7 µM | Cmax [15]: 35.7 µM; Cmax [16]: 27.2 µM
6 | S=P1(c2ccccc2)NCCO1 (stereo not drawn) | 32.2 min | 31.9 min | 775 µM | 759 µM | 32.7 min | 32.6 min | 33.6 min | 31.9 min | 539 µM | 30 µM | 31.3 min | 35.6 µM | 798 µM | 29.9 µM | 930 µM | 37 µM | 33.8 min | 29.9 µM | 622 µM | 29.7 µM | Cmax [15]: 35.4 µM; Cmax [16]: 31.1 µM
7 | S=P1(c2ccccc2)OCC2CCCN21 (stereo not drawn) | 28.9 min | 27.3 min | 531 µM | 503 µM | 28.2 min | 28.6 min | 27.5 min | 27.8 min | 636 µM | 27.1 µM | 29.2 min | 36.2 µM | 920 µM | 27.1 µM | 984 µM | 36.8 µM | 29.9 min | 26.9 µM | – | 27.1 µM | Cmax [15]: 33.7 µM; Cmax [16]: 28.2 µM
8 | S=P1(c2ccccc2)NCCN1 | 31.1 min | 30.9 min | 657 µM | 958 µM | 31.1 min | 32.9 min | 31.6 min | 31.2 min | 780 µM | 28.5 µM | 30 min | 35.7 µM | 713 µM | 28.4 µM | 968 µM | 35.4 µM | 32.5 min | 28.4 µM | 641 µM | 28.3 µM | Cmax [15]: 34.8 µM; Cmax [16]: 29.9 µM
9 | CC(C)[C@H](NP(O)(=S)c1ccccc1)C(=O)O (stereo partly drawn) | 2.84 min | 3.11 min | 690 µM | 546 µM | 2.42 min | 2.25 min | 3.62 min | 1.55 min | 602 µM | 121 µM | 4.42 min | 125 µM | 542 µM | 122 µM | 809 µM | 126 µM | 2.13 min | 122 µM | 294 µM | 122 µM | Cmax [15]: 124 µM; Cmax [16]: 125 µM
10 | O=C(O)[C@@H]1CCCN1P(O)(=S)c1ccccc1 (stereo partly drawn) | 9.92 min | 9.27 min | 816 µM | 872 µM | 10.6 min | 9.15 min | 9.83 min | 10.4 min | 932 µM | 4 µM | 10.8 min | 4.2 µM | 874 µM | 4.2 µM | 839 µM | 4.2 µM | 10.9 min | 4 µM | 519 µM | 4.1 µM | Cmax [15]: 4.3 µM; Cmax [16]: 4.2 µM
11 | O=c1[nH]cc(F)c(=O)[nH]1 [FLUOROURACIL] | – | – | 112 µM | 202 µM | – | – | – | – | 146 µM | – | – | – | 136 µM | – | 120 µM | – | – | – | 104 µM | – | –
12 | C[C@H](NP(O)(=S)c1ccccc1)C(=O)O (stereo partly drawn) | 2.75 min | 3.72 min | 858 µM | 351 µM | 3.32 min | 2.23 min | 3.4 min | 1.67 min | 689 µM | 104 µM | 4.33 min | 110 µM | 832 µM | 103 µM | 888 µM | 106 µM | 2.36 min | 102 µM | 346 µM | 103 µM | Cmax [15]: 106 µM; Cmax [16]: 108 µM
13 | CC(C)C[C@H](NP(O)(=S)c1ccccc1)C(=O)O (stereo partly drawn) | 2.83 min | 3.72 min | 415 µM | 438 µM | 3.25 min | 2.75 min | 3.59 min | 2.04 min | 756 µM | 113 µM | 4.44 min | 119 µM | 643 µM | 112 µM | 835 µM | 118 µM | 2.65 min | 112 µM | 273 µM | 111 µM | Cmax [15]: 116 µM; Cmax [16]: 118 µM
